For five compounds, Tm results are on record in ChEMBL document CHEMBL2413013, “Triplex-forming ability of oligonucleotides containing 1-aryl-1,2,3-triazole nucleobases linked via a two atom-length spacer” (Bioorg Med Chem, 2013).

Assay [1] can be described thus: Binding affinity to hairpin double stranded DNA AT base pair in sodium cacodylate buffer at pH 6.8 assessed as triplex-forming ability measuring melting temperature after by UV melting experiment. In a few lines:
(§1)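 TFO and hairpin dsDNA target, each strand at 1.89 μM final, in 10 mM sodium cacodylate (pH 6.8) with 100 mM KCl and 50 mM MgCl₂. Annealed in boiling water, then cooled slowly to 5 °C. Melting was followed at 260 nm from 5 to 90 °C at 0.5 °C/min. Tm was taken by the two-point average method, mean of three independent runs.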

Assay [2] can be described thus: Binding affinity to hairpin double stranded DNA GC base pair in sodium cacodylate buffer at pH 6.8 assessed as triplex-forming ability measuring melting temperature after by UV melting experiment. In short, it runs like this:
as §1

Assay [3] is described as follows: Binding affinity to hairpin double stranded DNA CG base pair in sodium cacodylate buffer at pH 6.8 assessed as triplex-forming ability measuring melting temperature after by UV melting experiment. In short, it runs like this: as §1
A short description of assay [4]: Binding affinity to hairpin double stranded DNA TA base pair in sodium cacodylate buffer at pH 6.8 assessed as triplex-forming ability measuring melting temperature after by UV melting experiment. In a few lines:
as §1

On to `CC1=CN([C@H]2C[C@H](O[PH](OCCC#N)(OC(C)[C@H]3O[C@@H](n4ccc(N)nc4=O)C[C@@H]3O[PH](OCCC#N)(OC[C@H]3O[C@@H](n4cc(C)c(=O)[nH]c4=O)C[C@@H]3O[PH](OCCC#N)(OC[C@H]3O[C@@H](OCc4cn(-c5ccccc5O)nn4)C[C@@H]3OP(=O)(O)OC[C@H]3O[C@@H](n4cc(C)c(=O)[nH]c4=O)C[C@@H]3O[PH](OCCC#N)(OC(C)[C@H]3O[C@@H](n4ccc(N)nc4=O)C[C@@H]3O[PH](OCCC#N)(OC[C@H]3O[C@@H](n4cc(C)c(=O)[nH]c4=O)C[C@@H]3O[PH](OCCC#N)(OC(C)[C@H]3O[C@@H](n4ccc(N)nc4=O)C[C@@H]3O[PH](OCCC#N)(OC[C@H]3O[C@@H](n4cc(C)c(=O)[nH]c4=O)C[C@@H]3O[PH](OCCC#N)(OC(C)[C@H]3O[C@@H](n4ccc(N)nc4=O)C[C@@H]3O[PH](OCCC#N)(OC[C@H]3O[C@@H](n4cc(C)c(=O)[nH]c4=O)C[C@@H]3O)N(C(C)C)C(C)C)N(C(C)C)C(C)C)N(C(C)C)C(C)C)N(C(C)C)C(C)C)N(C(C)C)C(C)C)N(C(C)C)C(C)C)N(C(C)C)C(C)C)N(C(C)C)C(C)C)N(C(C)C)C(C)C)[C@@H](CO[PH](OCCC#N)(O[C@H]3C[C@H](n4cc(C)c(=O)[nH]c4=O)O[C@@H]3CO[PH](OCCC#N)(O[C@H]3C[C@H](n4cc(C)c(=O)[nH]c4=O)O[C@@H]3CO[PH](OCCC#N)(O[C@H]3C[C@H](n4cc(C)c(=O)[nH]c4=O)O[C@@H]3CO[PH](OCCC#N)(O[C@H]3C[C@H](n4cc(C)c(=O)[nH]c4=O)O[C@@H]3CO)N(C(C)C)C(C)C)N(C(C)C)C(C)C)N(C(C)C)C(C)C)N(C(C)C)C(C)C)O2)C(O)NC1=O` (stereo not given in full), for which the Tm in assay [1] amounted to 20 °C; in assay [2] it was 20 °C; in assay [3] it was 23 °C; in assay [4], 20 °C.

Turning to `Cc1cn([C@H]2C[C@H](O[PH](OCCC#N)(OC[C@H]3O[C@@H](n4cc(C)c(=O)[nH]c4=O)C[C@@H]3O[PH](OCCC#N)(OC[C@H]3O[C@@H](n4cc(C)c(=O)[nH]c4=O)C[C@@H]3O[PH](OCCC#N)(OC[C@H]3O[C@@H](n4cc(C)c(=O)[nH]c4=O)C[C@@H]3O[PH](OCCC#N)(OC[C@H]3O[C@@H](n4cc(C)c(=O)[nH]c4=O)C[C@@H]3O[PH](OCCC#N)(OC(C)[C@H]3O[C@@H](n4ccc(N)nc4=O)C[C@@H]3O[PH](OCCC#N)(OC[C@H]3O[C@@H](n4cc(C)c(=O)[nH]c4=O)C[C@@H]3O[PH](OCCC#N)(OC[C@H]3O[C@@H](CCc4cn(-c5cc(NC(N)=O)cc(NC(N)=O)c5)nn4)C[C@@H]3OP(=O)(O)OC[C@H]3O[C@@H](n4cc(C)c(=O)[nH]c4=O)C[C@@H]3O[PH](OCCC#N)(OC(C)[C@H]3O[C@@H](n4ccc(N)nc4=O)C[C@@H]3O[PH](OCCC#N)(OC[C@H]3O[C@@H](n4cc(C)c(=O)[nH]c4=O)C[C@@H]3O[PH](OCCC#N)(OC(C)[C@H]3O[C@@H](n4ccc(N)nc4=O)C[C@@H]3O[PH](OCCC#N)(OC[C@H]3O[C@@H](n4cc(C)c(=O)[nH]c4=O)C[C@@H]3O[PH](OCCC#N)(OC(C)[C@H]3O[C@@H](n4ccc(N)nc4=O)C[C@@H]3O[PH](OCCC#N)(OC[C@H]3O[C@@H](n4cc(C)c(=O)[nH]c4=O)C[C@@H]3O)N(C(C)C)C(C)C)N(C(C)C)C(C)C)N(C(C)C)C(C)C)N(C(C)C)C(C)C)N(C(C)C)C(C)C)N(C(C)C)C(C)C)N(C(C)C)C(C)C)N(C(C)C)C(C)C)N(C(C)C)C(C)C)N(C(C)C)C(C)C)N(C(C)C)C(C)C)N(C(C)C)C(C)C)N(C(C)C)C(C)C)[C@@H](CO)O2)c(=O)[nH]c1=O` (stereo not given in full), the Tm in assay [1] came out at 22 °C; in assay [2], 23 °C; in assay [3] it was 27 °C; in assay [4] it was 27 °C.

Take `Cc1cn([C@H]2C[C@H](O[PH](OCCC#N)(OC[C@H]3O[C@@H](n4cc(C)c(=O)[nH]c4=O)C[C@@H]3O[PH](OCCC#N)(OC[C@H]3O[C@@H](n4cc(C)c(=O)[nH]c4=O)C[C@@H]3O[PH](OCCC#N)(OC[C@H]3O[C@@H](n4cc(C)c(=O)[nH]c4=O)C[C@@H]3O[PH](OCCC#N)(OC[C@H]3O[C@@H](n4cc(C)c(=O)[nH]c4=O)C[C@@H]3O[PH](OCCC#N)(OC(C)[C@H]3O[C@@H](n4ccc(N)nc4=O)C[C@@H]3O[PH](OCCC#N)(OC[C@H]3O[C@@H](n4cc(C)c(=O)[nH]c4=O)C[C@@H]3O[PH](OCCC#N)(OC[C@H]3O[C@@H](OCc4cn(-c5cccc(O)c5)nn4)C[C@@H]3OP(=O)(O)OC[C@H]3O[C@@H](n4cc(C)c(=O)[nH]c4=O)C[C@@H]3O[PH](OCCC#N)(OC(C)[C@H]3O[C@@H](n4ccc(N)nc4=O)C[C@@H]3O[PH](OCCC#N)(OC[C@H]3O[C@@H](n4cc(C)c(=O)[nH]c4=O)C[C@@H]3O[PH](OCCC#N)(OC(C)[C@H]3O[C@@H](n4ccc(N)nc4=O)C[C@@H]3O[PH](OCCC#N)(OC[C@H]3O[C@@H](n4cc(C)c(=O)[nH]c4=O)C[C@@H]3O[PH](OCCC#N)(OC(C)[C@H]3O[C@@H](n4ccc(N)nc4=O)C[C@@H]3O[PH](OCCC#N)(OC[C@H]3O[C@@H](n4cc(C)c(=O)[nH]c4=O)C[C@@H]3O)N(C(C)C)C(C)C)N(C(C)C)C(C)C)N(C(C)C)C(C)C)N(C(C)C)C(C)C)N(C(C)C)C(C)C)N(C(C)C)C(C)C)N(C(C)C)C(C)C)N(C(C)C)C(C)C)N(C(C)C)C(C)C)N(C(C)C)C(C)C)N(C(C)C)C(C)C)N(C(C)C)C(C)C)N(C(C)C)C(C)C)[C@@H](CO)O2)c(=O)[nH]c1=O` (stereo not given in full): the Tm in assay [1] stood at 20 °C; in assay [2], 21 °C; in assay [3], 24 °C; in assay [4], 21 °C.

On to `Cc1cn([C@H]2C[C@H](O[PH](OCCC#N)(OC[C@H]3O[C@@H](n4cc(C)c(=O)[nH]c4=O)C[C@@H]3O[PH](OCCC#N)(OC[C@H]3O[C@@H](n4cc(C)c(=O)[nH]c4=O)C[C@@H]3O[PH](OCCC#N)(OC[C@H]3O[C@@H](n4cc(C)c(=O)[nH]c4=O)C[C@@H]3O[PH](OCCC#N)(OC[C@H]3O[C@@H](n4cc(C)c(=O)[nH]c4=O)C[C@@H]3O[PH](OCCC#N)(OC(C)[C@H]3O[C@@H](n4ccc(N)nc4=O)C[C@@H]3O[PH](OCCC#N)(OC[C@H]3O[C@@H](n4cc(C)c(=O)[nH]c4=O)C[C@@H]3O[PH](OCCC#N)(OC[C@H]3O[C@@H](CCc4cn(-c5cccc(O)c5)nn4)C[C@@H]3OP(=O)(O)OC[C@H]3O[C@@H](n4cc(C)c(=O)[nH]c4=O)C[C@@H]3O[PH](OCCC#N)(OC(C)[C@H]3O[C@@H](n4ccc(N)nc4=O)C[C@@H]3O[PH](OCCC#N)(OC[C@H]3O[C@@H](n4cc(C)c(=O)[nH]c4=O)C[C@@H]3O[PH](OCCC#N)(OC(C)[C@H]3O[C@@H](n4ccc(N)nc4=O)C[C@@H]3O[PH](OCCC#N)(OC[C@H]3O[C@@H](n4cc(C)c(=O)[nH]c4=O)C[C@@H]3O[PH](OCCC#N)(OC(C)[C@H]3O[C@@H](n4ccc(N)nc4=O)C[C@@H]3O[PH](OCCC#N)(OC[C@H]3O[C@@H](n4cc(C)c(=O)[nH]c4=O)C[C@@H]3O)N(C(C)C)C(C)C)N(C(C)C)C(C)C)N(C(C)C)C(C)C)N(C(C)C)C(C)C)N(C(C)C)C(C)C)N(C(C)C)C(C)C)N(C(C)C)C(C)C)N(C(C)C)C(C)C)N(C(C)C)C(C)C)N(C(C)C)C(C)C)N(C(C)C)C(C)C)N(C(C)C)C(C)C)N(C(C)C)C(C)C)[C@@H](CO)O2)c(=O)[nH]c1=O` (stereo not given in full), for which the Tm in assay [1] was 21 °C; in assay [2], 21 °C; in assay [3] it was 22 °C; in assay [4], 22 °C.

Consider `Cc1cn([C@H]2C[C@H](O[PH](OCCC#N)(OC[C@H]3O[C@@H](n4cc(C)c(=O)[nH]c4=O)C[C@@H]3O[PH](OCCC#N)(OC[C@H]3O[C@@H](n4cc(C)c(=O)[nH]c4=O)C[C@@H]3O[PH](OCCC#N)(OC[C@H]3O[C@@H](n4cc(C)c(=O)[nH]c4=O)C[C@@H]3O[PH](OCCC#N)(OC[C@H]3O[C@@H](n4cc(C)c(=O)[nH]c4=O)C[C@@H]3O[PH](OCCC#N)(OC(C)[C@H]3O[C@@H](N4C=CC(N)=N[C@@H]4O)C[C@@H]3O[PH](OCCC#N)(OC[C@H]3O[C@@H](n4cc(C)c(=O)[nH]c4=O)C[C@@H]3O[PH](OCCC#N)(OC[C@H]3O[C@@H](OCc4cn(-c5cccc(C(N)=O)c5)nn4)C[C@@H]3OP(=O)(O)OC[C@H]3O[C@@H](n4cc(C)c(=O)[nH]c4=O)C[C@@H]3O[PH](OCCC#N)(OC(C)[C@H]3O[C@@H](n4ccc(N)nc4=O)C[C@@H]3O[PH](OCCC#N)(OC[C@H]3O[C@@H](n4cc(C)c(=O)[nH]c4=O)C[C@@H]3O[PH](OCCC#N)(OC(C)[C@H]3O[C@@H](n4ccc(N)nc4=O)C[C@@H]3O[PH](OCCC#N)(OC[C@H]3O[C@@H](n4cc(C)c(=O)[nH]c4=O)C[C@@H]3O[PH](OCCC#N)(OC(C)[C@H]3O[C@@H](n4ccc(N)nc4=O)C[C@@H]3O[PH](OCCC#N)(OC[C@H]3O[C@@H](n4cc(C)c(=O)[nH]c4=O)C[C@@H]3O)N(C(C)C)C(C)C)N(C(C)C)C(C)C)N(C(C)C)C(C)C)N(C(C)C)C(C)C)N(C(C)C)C(C)C)N(C(C)C)C(C)C)N(C(C)C)C(C)C)N(C(C)C)C(C)C)N(C(C)C)C(C)C)N(C(C)C)C(C)C)N(C(C)C)C(C)C)N(C(C)C)C(C)C)N(C(C)C)C(C)C)[C@@H](CO)O2)c(=O)[nH]c1=O` (stereo not given in full), for which the Tm in assay [1] amounted to 19 °C; in assay [2], 20 °C; in assay [3], 23 °C; in assay [4] it was 19 °C.
